Experimental data reported in article PMC11770135 (Journal of Pesticide Science, 2024).

Experiments:
[1] = system: respiratory complexes I, III, and IV (NADH oxidase activity); test: NADH oxidase activity; type: biochemical, housefly (Musca domestica); conditions: housefly mitochondria; compound added during NADH oxidation at final 40 nM
Procedure, shortened: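 Housefly crude mitochondria were prepared by homogenizing in 250 mM sucrose, 5.0 mM EDTA, 10 mM Tris-HCl (pH 7.5), then differential centrifugation, and permeabilized by freeze-thawing. Protein was 30 µg/mL in 150 mM KCl, 2.5 mM MgCl₂, 30 mM KPi (pH 7.4) at 30°C. The reaction was started with 150 µM NADH, and NADH oxidation was followed at 340 nm.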

[2] = system: cytochrome b hemes of complex III; test: Reduction of cytochrome b hemes in housefly mitochondria; type: biochemical, housefly (Musca domestica); conditions: myxothiazol 8 µM with FloMet 5 µM or antimycin A 2 µM
Procedure, shortened: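 Housefly mitochondria at 0.8 mg/mL were held in 150 mM KCl, 2.5 mM MgCl₂, 1 µM rotenone, 0.2 µM SF6847, 2.0 mM KCN and 30 mM KPi (pH 7.4) at 30°C, and equilibrated with inhibitor(s) for 4 min. Reduction was started with succinate and recorded in dual-wavelength mode. Full reduction was set with excess sodium dithionite.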

Qi site of complex III = target: T1, Qi site of complex III (Lucilia sericata, UniProt A7DT80); test: MS-based competition binding, Qi site; parameters: species or system green bottle fly (Lucilia sericata); conditions: reporter ligand FloMet 15 nM; two independent experiments
T1 sequence (A7DT80 1-378): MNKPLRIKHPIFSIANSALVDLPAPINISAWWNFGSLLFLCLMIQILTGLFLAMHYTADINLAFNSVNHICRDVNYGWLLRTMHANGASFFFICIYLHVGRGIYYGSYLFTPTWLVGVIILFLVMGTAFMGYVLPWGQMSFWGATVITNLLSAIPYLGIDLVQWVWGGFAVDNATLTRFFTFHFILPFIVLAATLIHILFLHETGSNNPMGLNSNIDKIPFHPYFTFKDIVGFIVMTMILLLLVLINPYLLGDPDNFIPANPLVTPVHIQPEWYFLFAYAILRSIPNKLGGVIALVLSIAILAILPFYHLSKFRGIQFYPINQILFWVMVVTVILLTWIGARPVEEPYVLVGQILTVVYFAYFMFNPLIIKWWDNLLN
Procedure, shortened: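 20–40 µg particles were incubated with reporter and competitor for 1 hr at room temperature in 50 mM Tris-HCl, 120 mM NaCl, 0.1 mM EDTA (pH 7.4) with bacitracin and undecyl maltoside. Bound ligand was filtered, acetonitrile-extracted and quantified by LC-ESI-MS/MS. Ki came from a one-site LogKi fit.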

SMILES | inhibition of NADH oxidase activity [1] | effect on reduction of cytochrome b hemes, in combination with myxothiazol [2] | displacement of FloMet bound to the Qi site (Qi site of complex III)
CCc1nc2cc(C)c(Oc3ccc(OC(F)(F)F)cc3)cc2c(OC(=O)OC)c1C [FLO, 2-ethyl-3,7-dimethyl-6-[4-(trifluoromethoxy)phenoxy]quinolin-4-yl methyl carbonate] | almost no inhibition | – | –
CCCCCC[C@H]1C(=O)O[C@H](C)[C@H](NC(=O)c2cccc(NC=O)c2O)C(=O)O[C@@H](C)[C@@H]1OC(=O)CC(C)C [antimycin A] | – | suppression of the reduction of b hemes | displaced FloMet at low nano molar range
